Assay results taken from ChEMBL document CHEMBL1144620, “Synthesis and biodistribution of new radiolabeled high-affinity choline transporter inhibitors [11C]hemicholinium-3 and [18F]hemicholinium-3” (Bioorg Med Chem Lett, 2007).

How the values were obtained:
Septum [1] = experiment: Biodistribution in septum of 9L-glioma bearing rat at 1 to 3mCi, iv after 5 mins; format: ADME, organism-based; settings: in vivo
Procedure, shortened: (§1)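 9L-glioma rats (200–300 g) given 1–3 mCi of [¹¹C]- or [¹⁸F]-labelled tracer iv by tail vein while consciously restrained. At 5 or 20 min they were decapitated under halothane anaesthesia. Tissues were excised and weighed, and decay-corrected radioactivity was counted by gamma counter. Values are %ID/g, averaged over three rats per time point.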

[2] = Biodistribution in urine of 9L-glioma bearing rat at 1 to 3 mCi, iv after 30 mins; format: ADME, organism-based; settings: in vivo, 0.5 h
Procedure, shortened: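 At 30 min, urine was drawn from the bladder by syringe after decapitation under halothane. Radioactivity was gamma-counted with decay correction and expressed as % of injected dose. Mean of three rats.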

Kidney [3] = experiment: Biodistribution in kidney of 9L-glioma bearing rat at 1 to 3 mCi, iv after 5 mins; format: ADME, organism-based; settings: in vivo; procedure, shortened: as §1
Blood [4] = experiment: Biodistribution in blood of 9L-glioma bearing rat at 1 to 3 mCi, iv after 5 mins; format: ADME, organism-based; settings: in vivo; procedure, shortened: as §1
[5] = Biodistribution in R-ventricle of 9L-glioma bearing rat at 1 to 3 mCi, iv after 5 mins; format: ADME, organism-based, Heart right ventricle; settings: in vivo; procedure, shortened: as §1
9L [6] = experiment: Biodistribution in tumor of 9L-glioma bearing rat at 1 to 3 mCi, iv after 30 mins; format: ADME, organism-based; settings: in vivo, 0.5 h
Procedure, shortened: (§2)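 At 30 min they were decapitated under halothane anaesthesia. Tissues were excised, weighed and gamma-counted with decay correction. Values are %ID/g, averaged over three rats.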

[7] = Biodistribution in A-V-node of 9L-glioma bearing rat at 1 to 3 mCi, iv after 30 mins; format: ADME, organism-based; settings: in vivo, 0.5 h; procedure, shortened: as §2
Solar plexus [8] = experiment: Biodistribution in solar plexus of 9L-glioma bearing rat at 1 to 3 mCi, iv after 30 mins; format: ADME, organism-based; settings: in vivo, 0.5 h; procedure, shortened: as §2
Blood [9] = experiment: Biodistribution in blood of 9L-glioma bearing rat at 1 to 3 mCi, iv after 30 mins; format: ADME, organism-based; settings: in vivo, 0.5 h
Procedure, shortened: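 Blood was weighed and gamma-counted with decay correction, and results are expressed as %ID/g. Total blood activity assumed a blood mass of 7% of body mass. n = 3, mean.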

Plasma [10] = experiment: Biodistribution in plasma of 9L-glioma bearing rat at 1 to 3 mCi, iv after 30 mins; format: ADME, organism-based; settings: in vivo, 0.5 h; procedure, shortened: as §2
Liver [11] = experiment: Biodistribution in liver of 9L-glioma bearing rat at 1 to 3 mCi, iv after 5 mins; format: ADME, organism-based; settings: in vivo; procedure, shortened: as §1
[12] = Biodistribution in R-Atrium of 9L-glioma bearing rat at 1 to 3 mCi, iv after 5 mins; format: ADME, organism-based, Right cardiac atrium; settings: in vivo; procedure, shortened: as §1
[13] = Ratio of biodistribution in tumor to blood of 9L-glioma bearing rat at 1 to 3 mCi, iv after 30 mins; format: ADME, organism-based; settings: tumour, 0.5 h
Lung [14] = experiment: Biodistribution in lung of 9L-glioma bearing rat at 1 to 3 mCi, iv after 30 mins; format: ADME, organism-based; settings: in vivo, 0.5 h; procedure, shortened: as §2
[15] = Biodistribution in urine of 9L-glioma bearing rat at 1 to 3 mCi, iv after 5 mins; format: ADME, organism-based; settings: in vivo
Procedure, shortened: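 In 9L-glioma rats injected iv (tail vein, conscious restraint) with 1–3 mCi of radiotracer, urine was drawn by syringe from the bladder at 5 or 20 min. Animals were killed by decapitation under halothane. Decay-corrected radioactivity was gamma-counted and expressed as percent of injected dose (%ID), averaged over three rats.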

[16] = Biodistribution in R-Atrium of 9L-glioma bearing rat at 1 to 3 mCi, iv after 30 mins; format: ADME, organism-based, Right cardiac atrium; settings: in vivo, 0.5 h; procedure, shortened: as §2
[17] = Biodistribution in L-ventricle of 9L-glioma bearing rat at 1 to 3mCi, iv after 5 mins; format: ADME, organism-based, Heart left ventricle; settings: in vivo; procedure, shortened: as §1
Plasma [18] = experiment: Biodistribution in plasma of 9L-glioma bearing rat at 1 to 3 mCi, iv after 5 mins; format: ADME, organism-based; settings: in vivo; procedure, shortened: as §1
[19] = Biodistribution in A-V-node of 9L-glioma bearing rat at 1 to 3 mCi, iv after 5 mins; format: ADME, organism-based; settings: in vivo; procedure, shortened: as §1
Solar plexus [20] = experiment: Biodistribution in solar plexus of 9L-glioma bearing rat at 1 to 3 mCi, iv after 5 mins; format: ADME, organism-based; settings: in vivo; procedure, shortened: as §1
[21] = Biodistribution in L-Atrium of 9L-glioma bearing rat at 1 to 3 mCi, iv after 5 mins; format: ADME, organism-based; settings: in vivo; procedure, shortened: as §1
[22] = Biodistribution in skeletal muscle of 9L-glioma bearing rat at 1 to 3 mCi, iv after 30 mins; format: ADME, organism-based, Muscle tissue; settings: in vivo, 0.5 h; procedure, shortened: as §2
[23] = Biodistribution in L-ventricle of 9L-glioma bearing rat at 1 to 3 mCi, iv after 30 mins; format: ADME, organism-based, Heart left ventricle; settings: in vivo, 0.5 h; procedure, shortened: as §2
[24] = Biodistribution in skeletal muscle of 9L-glioma bearing rat at 1 to 3 mCi, iv after 5 mins; format: ADME, organism-based, Muscle tissue; settings: in vivo; procedure, shortened: as §1
Kidney [25] = experiment: Biodistribution in kidney of 9L-glioma bearing rat at 1 to 3 mCi, iv after 30 mins; format: ADME, organism-based; settings: in vivo, 0.5 h; procedure, shortened: as §2
[26] = Biodistribution in R-ventricle of 9L-glioma bearing rat at 1 to 3 mCi, iv after 30 mins; format: ADME, organism-based, Heart right ventricle; settings: in vivo, 0.5 h; procedure, shortened: as §2
[27] = Ratio of biodistribution in tumor to muscle of 9L-glioma bearing rat at 1 to 3 mCi, iv after 30 mins; format: ADME, organism-based; settings: in vivo, 0.5 h
Brain [28] = experiment: Biodistribution in brain of 9L-glioma bearing rat at 1 to 3 mCi, iv after 30 mins; format: ADME, organism-based; settings: in vivo, 0.5 h; procedure, shortened: as §2
Brain [29] = experiment: Biodistribution in brain of 9L-glioma bearing rat at 1 to 3 mCi, iv after 5 mins; format: ADME, organism-based; settings: in vivo; procedure, shortened: as §1
Lung [30] = experiment: Biodistribution in lung of 9L-glioma bearing rat at 1 to 3 mCi, iv after 5 mins; format: ADME, organism-based; settings: in vivo; procedure, shortened: as §1
[31] = Biodistribution in L-Atrium of 9L-glioma bearing rat at 1 to 3 mCi, iv after 30 mins; format: ADME, organism-based, Left cardiac atrium; settings: in vivo, 0.5 h; procedure, shortened: as §2
9L [32] = experiment: Biodistribution in tumor of 9L-glioma bearing rat at 1 to 3 mCi, iv after 5 mins; format: ADME, organism-based; settings: in vivo; procedure, shortened: as §1
Septum [33] = experiment: Biodistribution in septum of 9L-glioma bearing rat at 1 to 3 mCi, iv after 30 mins; format: ADME, organism-based; settings: in vivo, 0.5 h; procedure, shortened: as §2
Liver [34] = experiment: Biodistribution in liver of 9L-glioma bearing rat at 1 to 3 mCi, iv after 30 mins; format: ADME, organism-based; settings: in vivo, 0.5 h; procedure, shortened: as §2

With `C[N+]1(C)CCOC(O)(c2ccc(-c3ccc(C4(O)C[N+](C)(C[18F])CCO4)cc3)cc2)C1.O=S(=O)([O-])C(F)(F)F.[I-]` (centres undefined) the Drug uptake (Septum [1]) was 0.53 % ID/g, the Drug uptake [2] was 27.6 % dose and the Drug uptake (Kidney [3]) was 8.676 % ID/g. For the same compound, the Drug uptake (Blood [4]) was 1.467 % ID/g, the Drug uptake [5] was 0.734 % ID/g and the Drug uptake (9L [6]) was 0.359 % ID/g. For the same compound, the Drug uptake [7] was 0.6 % ID/g, the Drug uptake (Solar plexus [8]) was 1.009 % ID/g and the Drug uptake (Blood [9]) was 0.378 % ID/g. For the same compound, the Drug uptake (Plasma [10]) was 1.272 % ID/g, the Drug uptake (Liver [11]) was 1.228 % ID/g and the Drug uptake [12] was 2.023 % ID/g. For the same compound, the Ratio [13] was 0.978, the Drug uptake (Lung [14]) was 0.533 % ID/g and the Drug uptake [15] was 10.2 % dose. The Drug uptake [16] was 0.999 % ID/g, the Drug uptake [17] was 0.438 % ID/g and the Drug uptake (Plasma [18]) was 3.732 % ID/g. For the same compound, the Drug uptake [19] was 5.607 % ID/g, the Drug uptake (Solar plexus [20]) was 1.186 % ID/g and the Drug uptake [21] was 0.824 % ID/g. It also gave a Drug uptake [22] of 0.123 % ID/g, a Drug uptake [23] of 0.253 % ID/g and a Drug uptake [24] of 0.194 % ID/g. For the same compound, the Drug uptake (Kidney [25]) was 5.935 % ID/g, the Drug uptake [26] was 0.243 % ID/g and the Ratio [27] was 3.024. It also gave a Drug uptake (Brain [28]) of 0.03 % ID/g, a Drug uptake (Brain [29]) of 0.042 % ID/g and a Drug uptake (Lung [30]) of 0.944 % ID/g. The Drug uptake [31] was 0.767 % ID/g, the Drug uptake (9L [32]) was 0.952 % ID/g and the Drug uptake (Septum [33]) was 0.262 % ID/g. The Drug uptake (Liver [34]) was 1.536 % ID/g.
